Our source for the IC50 values is ChEMBL document CHEMBL1131122, “Synthesis and biological activity of certain 4'-thio-D-arabinofuranosylpurine nucleosides” (J Med Chem, 1998).

Each structure is given as a SMILES string. Some results are limits rather than exact numbers.

A word on the IC50: it is the midpoint of a concentration-inhibition curve. Read a high IC50 as lower potency.

Common to all, as to format: functional, cell-based
Holding throughout (conditions): Homo sapiens

For one assay, the system named is CAKI-1. Put plainly: Compound was evaluated for cytotoxicity against CAKI-1(renal) cell line.
The next assay has as its system CCRF-CEM. Kind of assay: Compound was evaluated for cytotoxicity against CCRF-CEM (leukemia) cell line. In short, it runs like this:
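Human leukemia CEM cells grown in culture and exposed to the nucleosides. In one set of runs the adenosine deaminase inhibitor 2′-deoxycoformycin was also present during the incubation.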

Another assay has as its system DLD-1. Put plainly: Compound was evaluated for cytotoxicity against DLD-1(colon) cell line.
Another assay relates to NCI-H23. Put plainly: Compound was evaluated for cytotoxicity against NCI-H23 (lung) cell line.
A further assay deals with SNB-7. Put plainly: Compound was evaluated for cytotoxicity against SNB-7 (CNS) cell line.
The next assay concerns SK-MEL-28. Kind of assay: Compound was evaluated for cytotoxicity against SK-MEL-28 (melanoma) cell line.

As for `Nc1nc(N)c2ncn(C3SC(CO)C(O)C3O)c2n1` (centres undefined), the IC50 is 20 µM in the assay with CAKI-1; 0.34 µM in the assay on CCRF-CEM; > 25 µM in the assay with DLD-1; > 25 µM in the assay with NCI-H23; 1 µM in the assay with SNB-7; 0.34 µM in the assay on SK-MEL-28.

Consider `Nc1nc(F)nc2c1ncn2[C@H]1S[C@H](CO)[C@@H](O)[C@@H]1O`, for which the 50% inhibitory concentration (IC50) was 20 µM in the assay with CAKI-1; > 130 µM in the assay with CCRF-CEM; > 100 µM in the assay with DLD-1; > 100 µM with NCI-H23; > 100 µM in the assay with SNB-7; > 100 µM in the assay on SK-MEL-28.

Take `Nc1nc(F)nc2c1ncn2[C@@H]1S[C@H](CO)[C@@H](O)[C@@H]1O`: the 50% inhibitory concentration (IC50) with CAKI-1 was 10 µM; in the assay on CCRF-CEM, 30 µM; in the assay on DLD-1, > 90 µM; with NCI-H23 it was > 90 µM; in the assay with SNB-7, > 90 µM; with SK-MEL-28 it was > 90 µM.

Regarding `Nc1nc(O)c2ncn(C3SC(CO)C(O)C3O)c2n1` (centres undefined), the IC50 is 14 µM in the assay on CAKI-1; 0.57 µM in the assay on CCRF-CEM; > 20 µM with DLD-1; > 20 µM in the assay with NCI-H23; 1.1 µM in the assay on SNB-7; 1.1 µM with SK-MEL-28.
